Columns and labels:
NADPH oxidase 4 = molecular target: T1, NADPH oxidase 4 (Homo sapiens, UniProt Q9NPH5); test: Inhibition of human NOX4 overexpressed in T-REx-293 cell membrane assessed as ROS production by cell free assay in presence of NADPH; settings: in the assay text read “T-REx-293 cell membrane” for “human PMN cell membrane”
T1 sequence (Q9NPH5 whole entry): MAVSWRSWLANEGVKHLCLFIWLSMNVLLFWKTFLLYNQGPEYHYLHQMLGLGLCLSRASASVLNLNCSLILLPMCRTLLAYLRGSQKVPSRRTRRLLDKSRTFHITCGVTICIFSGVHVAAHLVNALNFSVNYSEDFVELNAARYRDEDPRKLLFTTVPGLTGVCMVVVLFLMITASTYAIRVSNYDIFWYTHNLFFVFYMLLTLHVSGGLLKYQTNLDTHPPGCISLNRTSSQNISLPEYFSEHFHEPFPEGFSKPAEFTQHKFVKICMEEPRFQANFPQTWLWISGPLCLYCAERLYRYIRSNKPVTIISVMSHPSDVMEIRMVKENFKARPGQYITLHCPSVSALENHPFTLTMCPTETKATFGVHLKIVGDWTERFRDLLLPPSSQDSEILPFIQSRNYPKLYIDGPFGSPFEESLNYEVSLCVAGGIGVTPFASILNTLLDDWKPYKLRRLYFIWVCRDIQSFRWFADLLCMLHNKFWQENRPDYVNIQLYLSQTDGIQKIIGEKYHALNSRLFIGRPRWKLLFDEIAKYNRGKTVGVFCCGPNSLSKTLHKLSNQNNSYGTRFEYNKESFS
In short: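 hNOX4 T-REx-293 cells induced with tetracycline (1 μg/mL, 24 h), sonicated in sucrose/NaCl/EGTA PBS buffer pH 7.4, membranes taken from a sucrose gradient. NADPH-triggered ROS measured by Amplex Red/HRP in PBS, with compound at 1 nM–100 μM, 20 min at 37 °C. Ki by Cheng-Prusoff from ≥3 triplicate experiments.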

[1] = Intrinsic clearance in Sprague-Dawley rat liver microsomes assessed per mg of protein at 0.5 uM; format: ADME, Microsome
In short: (§1)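 Phase I stability assay in pooled liver microsomes (human: male and female; rat: male Sprague-Dawley). Microsomes at 0.5 mg/mL final in 0.1 M phosphate pH 7.4. Compound 0.5 μM final, 0.25% DMSO. Preincubated at 37 °C, reaction started with 1 mM NADPH. Sampled at 0, 5, 15, 30 and 45 min, with a 45 min minus-NADPH control. Methanol quench with internal standard, LC/MS-MS, intrinsic clearance calculated.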

[2] = Permeability across human Caco-2 cell membrane at 10 uM after 2 hrs; format: ADME, cell-based
In short: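 Caco-2 monolayers grown 20 days in DMEM, used when TEER >800 Ω·cm2. Dosed at 10 μM final in HBSS pH 6.5 with 1% DMSO, apical-to-basolateral and basolateral-to-apical. Incubated 2 h at 37 °C, both compartments sampled, LC-MS/MS with five-point calibration. Papp = (dQ/dt)/(C0A).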

[3] = Intrinsic clearance in human liver microsomes assessed as per mg of protein at 0.5 uM; format: ADME, Microsome; in short: as §1
[4] = Cmax in Sprague-Dawley rat at 5 mg/kg, iv; format: ADME, organism-based; set-up: dose 5 mg/kg, route intravenous; settings: in vivo
In short: (§2)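 Parallel design with six male rats: three given 5 mg/kg iv in EDPW (10% EtOH, 10% DMA, 30% PG, 50% water), three given 10 mg/kg orally in aqueous 0.5% CMC with 0.25% Tween 20. Carotid cannula blood sampled up to 24 h. Plasma levels by LC/MS/MS (LLOQ 1.00 ng/mL). Noncompartmental analysis.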

[5] = Half life in Sprague-Dawley rat at 10 mg/kg, po; format: ADME, organism-based; set-up: dose 10 mg/kg, route oral; settings: in vivo; in short: as §2
[6] = AUC (infinity) in Sprague-Dawley rat at 5 mg/kg, iv; format: ADME, organism-based; set-up: time infinity, dose 5 mg/kg, route intravenous; settings: plasma; in short: as §2
[7] = Oral bioavailability in Sprague-Dawley rat at 10 mg/kg; format: ADME, organism-based; settings: in vivo
In short: (§3)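 Parallel design in male rats, three per group. Group 1: 5 mg/kg iv in EDPW (10% EtOH, 10% DMA, 30% PG, 50% water). Group 2: 10 mg/kg oral in aqueous 0.5% CMC with 0.25% Tween 20. Carotid cannula blood drawn up to 24 h. Plasma measured by LC/MS/MS (LLOQ 1.00 ng/mL), noncompartmental analysis.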

[8] = Volume of distribution at steady state in Sprague-Dawley rat at 5 mg/kg, iv; format: ADME, organism-based; set-up: dose 5 mg/kg, route intravenous; settings: in vivo, read-out: Vdss; in short: as §3
[9] = AUC (infinity) in Sprague-Dawley rat at 10 mg/kg, po; format: ADME, organism-based; set-up: time infinity, dose 10 mg/kg, route oral; settings: plasma; in short: as §2
[10] = Clearance in Sprague-Dawley rat at 10 mg/kg, po; format: ADME, organism-based; set-up: dose 10 mg/kg, route oral; settings: in vivo; in short: as §2
[11] = Cmax in Sprague-Dawley rat at 10 mg/kg, po; format: ADME, organism-based; set-up: dose 10 mg/kg, route oral; settings: in vivo; in short: as §2
[12] = Tmax in Sprague-Dawley rat at 10 mg/kg, po; format: ADME, organism-based; set-up: dose 10 mg/kg, route oral; settings: in vivo; in short: as §3
[13] = Clearance in Sprague-Dawley rat at 5 mg/kg, iv; format: ADME, organism-based; set-up: dose 5 mg/kg, route intravenous; settings: in vivo; in short: as §2

Ki (NADPH oxidase 4) [nM]	also measured	SMILES
293		Cc1c2c(=O)n(-c3cccc(C#N)c3)[nH]c2cc(=O)n1C
520		Cc1c2c(=O)n(-c3ccccc3Cl)[nH]c2cc(=O)n1CC1CCCCC1
215	microsomal CLint at 0.5 µM [1]: 49.3 µL/min/mg	Cc1c2c(=O)n(-c3ccccc3Cl)[nH]c2cc(=O)n1C
4220		Cc1c2c(=O)n(-c3nc4ccccc4s3)[nH]c2cc(=O)n1Cc1ccc(C(=O)O)cc1
158	microsomal CLint at 0.5 µM [1]: 178 µL/min/mg	Cc1c2c(=O)n(-c3ccccc3Cl)[nH]c2cc(=O)n1CC#Cc1ccccc1
218		Cc1c2c(=O)n(-c3ccccc3Cl)[nH]c2cc(=O)n1NC(=O)COc1ccc(F)cc1
326		Cc1c2c(=O)n(CCOc3ccc(Cl)cc3)[nH]c2cc(=O)n1Cc1ccccn1
4730		Cc1c2c(=O)n(-c3nc4ccccc4s3)[nH]c2cc(=O)n1CCc1c[nH]cn1
878		Cc1c2c(=O)n(-c3ccc(F)cc3)[nH]c2cc(=O)n1Cc1ccccc1
458		Cc1c2c(=O)n(-c3ccnc4cc(Cl)ccc34)[nH]c2cc(=O)n1Cc1ccccn1
285		COc1cccc(CC(=O)n2c3cc(=O)n(Cc4cccnc4)c(C)c3c(=O)n2-c2ccccc2)c1
387		Cc1c2c(=O)n(C)[nH]c2cc(=O)n1Cc1ccccn1
> 30000		Cc1c2c(=O)n(-c3ccccc3)n(Cc3ccc(F)cc3)c2cc(=O)n1CCc1c[nH]c2ccccc12
308		Cc1c2c(=O)n(-c3ccccc3F)[nH]c2cc(=O)n1C
236	microsomal CLint at 0.5 µM [1]: 71.6 µL/min/mg	Cc1c2c(=O)n(-c3ccccc3Cl)[nH]c2cc(=O)n1Cc1cccc(N2CCOCC2)n1
> 30000		Cc1c2c(=O)n(-c3nc4ccccc4s3)n(Cc3ccccc3)c2cc(=O)n1CC1CCCO1 (stereo not given)
240		CC(=O)n1c2cc(=O)n(Cc3cccnc3)c(C)c2c(=O)n1-c1ccccc1Cl
9490		Cc1c2c(=O)n(-c3ccccc3)[nH]c2cc(=O)n1Cc1ccco1
128		Cn1c(-c2ccccc2F)c2c(=O)n(-c3ccccc3Cl)[nH]c2cc1=O
342		Cc1c2c(=O)n(Cc3ccc(F)cc3Cl)[nH]c2cc(=O)n1Cc1ccccn1
> 30000		Cc1c2c(=O)n(-c3nc4ccccc4s3)n(Cc3ccccc3Cl)c2cc(=O)n1N1CCOCC1
82	microsomal CLint at 0.5 µM [1]: 210 µL/min/mg; Papp at 2 h, 10 µM [2]: 62.6 ×10⁻⁶ cm/s; microsomal CLint at 0.5 µM [3]: 212 µL/min/mg	Cn1c(COCc2ccccc2Cl)c2c(=O)n(-c3ccccc3Cl)[nH]c2cc1=O
3060		Cc1c2c(=O)n(-c3ccc(OCc4ccccc4)cc3)[nH]c2cc(=O)n1C
2180		Cc1c2c(=O)n(C)[nH]c2cc(=O)n1C
172		CN(Cc1c2c(=O)n(-c3ccccc3Cl)[nH]c2cc(=O)n1CCc1ccccn1)c1ccccc1
235	microsomal CLint at 0.5 µM [1]: 84.2 µL/min/mg; Papp at 2 h, 10 µM [2]: 13.4 ×10⁻⁶ cm/s; microsomal CLint at 0.5 µM [3]: 37.6 µL/min/mg	Cc1c2c(=O)n(-c3ccc(F)cc3Cl)[nH]c2cc(=O)n1Cc1ccccn1
313		COCCn1[nH]c2cc(=O)n(Cc3ccccn3)c(C)c2c1=O
213		Cc1c2c(=O)n(-c3ccc(F)cc3Cl)[nH]c2cc(=O)n1C

Ki (NADPH oxidase 4) [nM]	also measured	SMILES
409		CC(=O)n1c2cc(=O)n(Cc3cccnc3)c(C)c2c(=O)n1-c1ccccc1
5440		Cc1c2c(=O)n(-c3ccccc3)[nH]c2cc(=O)n1Cc1ccc2c(c1)OCO2
259		Cc1c2c(=O)n(-c3ccccc3Cl)[nH]c2cc(=O)n1Cc1ccc(S(N)(=O)=O)cc1
445		Cc1c2c(=O)n(CCN3CCOCC3)[nH]c2cc(=O)n1Cc1ccccn1
> 30000		Cc1c2c(=O)n(-c3nc4ccccc4s3)n(Cc3ccccn3)c2cc(=O)n1CC1CCOC1 (stereo not given)
5230		Cc1c2c(=O)n(-c3ccccc3)[nH]c2cc(=O)n1CCc1ccccc1
1950		Cc1c2c(=O)n(-c3nc(-c4ccccc4)cs3)[nH]c2cc(=O)n1C
328		CC(=O)Nc1cccc(-n2[nH]c3cc(=O)n(C)c(C)c3c2=O)c1
> 30000		CCOCCCn1c(C)c2c(=O)n(-c3ccccc3Cl)n(Cc3ccccn3)c2cc1=O
218		Cc1c2c(=O)n(Cc3cc(Cl)ccc3Cl)[nH]c2cc(=O)n1Cc1ccccn1
1420		Cc1c2c(=O)n(-c3ccc(S(=O)(=O)N4CCN(C)CC4)cn3)[nH]c2cc(=O)n1C
398		CC(=O)n1c2cc(=O)n(Cc3cccnc3)c(C)c2c(=O)n1-c1ccccc1C
334		Cc1c2c(=O)n(CCc3ccccc3)[nH]c2cc(=O)n1Cc1ccccn1
173		Cc1ccccc1-n1[nH]c2cc(=O)n(Cc3ccccn3)c(C)c2c1=O
153	Cmax [4]: 4640 ng/mL; half-life [5]: 2.35 h; microsomal CLint at 0.5 µM [1]: 45.3 µL/min/mg; AUC(0-inf) [6]: 822 ng·h/mL; bioavailability [7]: 6%; Vd [8]: 2.95 L/kg; AUC(0-inf) [9]: 109 ng·h/mL; Papp at 2 h, 10 µM [2]: 1.4 ×10⁻⁶ cm/s; CL/F [10]: 1610 mL/min/kg; Cmax [11]: 132 ng/mL; microsomal CLint at 0.5 µM [3]: 45.1 µL/min/mg; Tmax [12]: 0.25 h; clearance [13]: 109 mL/min/kg	COCCn1c(COc2ccc(F)cc2)c2c(=O)n(CCN3CCOCC3)[nH]c2cc1=O
565		Cc1c2c(=O)n(-c3ccccc3Cl)[nH]c2cc(=O)n1CCCO
340	microsomal CLint at 0.5 µM [1]: 163 µL/min/mg	Cc1c2c(=O)n(-c3cccc(Cl)c3)[nH]c2cc(=O)n1C
515		Cc1c2c(=O)n(-c3ccccc3Cl)[nH]c2cc(=O)n1Cc1ccc(CN2CCN(C)CC2)cc1
235		Cc1c2c(=O)n(-c3ccccc3Cl)[nH]c2cc(=O)n1CCN(C)C
463		Cc1c2c(=O)n(Cc3ccccc3)[nH]c2cc(=O)n1Cc1ccccn1
259		Cc1c2c(=O)n(Cc3ccc(Cl)cc3)[nH]c2cc(=O)n1Cc1ccccn1
428		Cc1c2c(=O)n(-c3ccccc3Cl)[nH]c2cc(=O)n1CCCC(=O)N1CCN(C)CC1
65	microsomal CLint at 0.5 µM [1]: 121 µL/min/mg; microsomal CLint at 0.5 µM [3]: 57.9 µL/min/mg	COc1cccc(N2CCN(Cc3c4c(=O)n(-c5ccccc5Cl)[nH]c4cc(=O)n3C)CC2)c1
1840		Cc1c2c(=O)n(-c3nc4ccccc4s3)[nH]c2cc(=O)n1CCc1c[nH]c2ccccc12
> 30000		Cc1c2c(=O)n(-c3ccc4nncn4n3)[nH]c2cc(=O)n1Cc1cccc(Oc2ccccc2)c1
1210		Cc1c2c(=O)n(-c3nc4ccccc4s3)[nH]c2cc(=O)n1N1CCOCC1
> 30000		Cc1c2c(=O)n(-c3ccccc3)n(Cc3ccccc3Cl)c2cc(=O)n1CCCN1CCCC1=O
